In ChEMBL document CHEMBL1909621, “Synthesis and biological evaluation of novel nitrogen- and sulfur-containing hetero-1,4-naphthoquinones as potent antifungal and antibacterial agents” (2011):
≈ marks a conversion by molar mass, not a printed value. Calls of active or inactive are those of the source. The rule behind the calls is not given here.

Legend:
Format in all cases: functional
Staphylococcus aureus [1] = assay: Antibacterial activity against Staphylococcus aureus 209-P after 24 to 72 hrs by serial dilution technique
Escherichia coli [2] = assay: Antibacterial activity against Escherichia coli B-906 at 0.1% after 24 hrs by diffusion technique
Staphylococcus aureus [3] = assay: Antibacterial activity against Staphylococcus aureus 209-P at 0.5% after 24 hrs by diffusion technique
Aspergillus niger [4] = assay: Antifungal activity against Aspergillus niger F-1119 at 0.5% after 48 to 72 hrs by diffusion technique
Outline: (§1)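 Fungi. Disk diffusion: 10⁹ spores (cells)/1 mL inoculum. Incubated 48–72 h at 28–30 °C. Zone around disk measured, with a nystatin control disk. Serial dilution: compounds dissolved in DMSO and diluted into wort agar, then inoculated. Incubated at 30 °C for 24–72 h. MIC recorded.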

Aspergillus niger [5] = assay: Antifungal activity against Aspergillus niger F-1119 after 24 to 72 hrs by serial dilution technique; outline: as §1
Mycobacterium [6] = assay: Antibacterial activity against Mycobacterium luteum b-917 at 0.5% after 24 hrs by diffusion technique
Mycobacterium [7] = assay: Antibacterial activity against Mycobacterium luteum b-917 after 24 to 72 hrs by serial dilution technique
Escherichia coli [8] = assay: Antibacterial activity against Escherichia coli B-906 at 0.5% after 24 hrs by diffusion technique
Aspergillus niger [9] = assay: Antifungal activity against Aspergillus niger F-1119 at 0.1% after 48 to 72 hrs by diffusion technique; outline: as §1
Mycobacterium [10] = assay: Antibacterial activity against Mycobacterium luteum b-917 at 0.1% after 24 hrs by diffusion technique
Yamadazyma tenuis [11] = assay: Antifungal activity against Candida tenuis VKM Y-70 at 0.5% after 48 to 72 hrs by diffusion technique; outline: as §1
Yamadazyma tenuis [12] = assay: Antifungal activity against Candida tenuis VKM Y-70 after 24 to 72 hrs by serial dilution technique; outline: as §1
Yamadazyma tenuis [13] = assay: Antifungal activity against Candida tenuis VKM Y-70 at 0.1% after 48 to 72 hrs by diffusion technique; outline: as §1
Staphylococcus aureus [14] = assay: Antibacterial activity against Staphylococcus aureus 209-P at 0.1% after 24 hrs by diffusion technique
Escherichia coli [15] = assay: Antibacterial activity against Escherichia coli B-906 after 24 to 72 hrs by serial dilution technique

| Molecule | inhibition (Staphylococcus aureus [1]) | diameter of the inhibition zone (DIZ) (Escherichia coli [2]) [mm] | diameter of the inhibition zone (DIZ) (Staphylococcus aureus [3]) [mm] | diameter of the inhibition zone (DIZ) (Aspergillus niger [4]) [mm] | MIC (Aspergillus niger [5]) [µg/mL] | diameter of the inhibition zone (DIZ) (Mycobacterium [6]) [mm] | MIC (Mycobacterium [7]) [µg/mL] | diameter of the inhibition zone (DIZ) (Escherichia coli [8]) [mm] | diameter of the inhibition zone (DIZ) (Aspergillus niger [9]) [mm] | diameter of the inhibition zone (DIZ) (Mycobacterium [10]) [mm] | diameter of the inhibition zone (DIZ) (Yamadazyma tenuis [11]) [mm] | MIC (Yamadazyma tenuis [12]) [µg/mL] | diameter of the inhibition zone (DIZ) (Yamadazyma tenuis [13]) [mm] | diameter of the inhibition zone (DIZ) (Staphylococcus aureus [14]) [mm] | inhibition (Escherichia coli [15]) | MIC (Staphylococcus aureus [1]) [µg/mL] | inhibition (Aspergillus niger [5]) | inhibition (Yamadazyma tenuis [12]) | inhibition (Mycobacterium [7]) | inhibition zone (IZ) (Yamadazyma tenuis [13]) [mm] |
| --- | --- | --- | --- | --- | --- | --- | --- | --- | --- | --- | --- | --- | --- | --- | --- | --- | --- | --- | --- | --- |
| O=C1C(SCc2ccc(Cl)cc2)=C(SCc2ccc(Cl)cc2)C(=O)c2ccccc21 | inactive | 0 | 0 | 0 | 31.2 (≈ 66.2 µM) | 0 | 125 (≈ 265 µM) | 0 | 0 | 0 | 7.4 | 15.6 (≈ 33.1 µM) | 0 | 0 | inactive |  |  |  |  |  |
| O=C1C(SCCCCCCCCCO)=C(SCCCCCCCCCO)C(=O)c2ccccc21 |  | 0 | 0 | 6 |  | 0 |  | 0 | 0 | 0 | 0 |  | 0 | 0 | inactive | 250 (≈ 493 µM) | inactive | inactive |  |  |
| CN[C@H](CC(C)C)C(=O)N[C@H]1C(=O)N[C@@H](CC(N)=O)C(=O)N[C@H]2C(=O)N[C@H]3C(=O)N[C@H](C(=O)N[C@H](C(=O)O)c4cc(O)cc(O)c4-c4cc3ccc4O)[C@H](O)c3ccc(c(Cl)c3)Oc3cc2cc(c3O[C@@H]2O[C@H](CO)[C@@H](O)[C@H](O)[C@H]2O[C@H]2C[C@](C)(N)[C@H](O)[C@H](C)O2)Oc2ccc(cc2Cl)[C@H]1O [VANCOMYCIN] |  | 14 |  |  |  |  |  |  |  | 18 |  |  |  | 15 |  |  |  |  |  |  |
| O=C1CCSC2=C(SCCC(=O)OCC3(CO1)COC(=O)CCSC1=C(SCCC(=O)OC3)C(=O)c3ccccc3C1=O)C(=O)c1ccccc1C2=O | inactive | 0 | 0 | 0 |  | 0 |  | 0 | 0 | 0 | 0 | 15.6 (≈ 19.6 µM) | 0 | 0 | inactive |  | inactive |  | inactive |  |
| NYSTATIN |  |  |  |  |  |  |  |  |  |  |  |  |  |  |  |  |  |  |  | 19 |
| O=C1C(Sc2ncccn2)=C(Sc2ncccn2)C(=O)c2ccccc21 |  | 0 | 9 | 9 | 500 (≈ 1320 µM) | 11.7 | 500 (≈ 1320 µM) | 0 | 7 | 6.7 | 7 | 125 (≈ 330 µM) | 6 | 6 |  | 62.5 (≈ 165 µM) |  |  |  |  |
| O=C1C2=C(SCCSCCSC3=C(SCCSCCS2)C(=O)c2ccccc2C3=O)C(=O)c2ccccc21 | inactive | 0 | 0 | 0 |  | 0 |  | 0 | 0 | 0 | 0 | 31.2 (≈ 50.6 µM) | 0 | 0 | inactive |  | inactive |  | inactive |  |
| CCOC1=C(SCc2c(C)cc(C)cc2C)C(=O)c2ccccc2C1=O | inactive | 0 | 0 | 0 |  | 0 |  | 0 | 0 | 0 | 0 | 62.5 (≈ 171 µM) | 0 | 0 | inactive |  | inactive |  | inactive |  |
| O=C1C(Sc2nc3ccc([N+](=O)[O-])cc3s2)=C(Sc2nc3ccc([N+](=O)[O-])cc3s2)C(=O)c2ccccc21 | inactive | 0 | 8 | 15 | 31.2 (≈ 53.9 µM) | 11.7 | 125 (≈ 216 µM) | 0 | 8 | 0 | 24 | 15.6 (≈ 27 µM) | 15 | 0 | inactive |  |  |  |  |  |
| CCOC1=C(SCCCCO)C(=O)c2ccccc2C1=O |  | 0 | 19.4 | 10 | 31.2 (≈ 102 µM) | 25.4 | 31.2 (≈ 102 µM) | 0 | 0 | 14.7 | 14.7 | 15.6 (≈ 50.9 µM) | 8.4 | 12 | inactive | 250 (≈ 816 µM) |  |  |  |  |
| O=C1C(SCc2ccco2)=C(SCc2ccco2)C(=O)c2ccccc21 | inactive | 0 | 7 | 10 | 62.5 (≈ 163 µM) | 10.4 |  | 0 | 8 | 7.7 | 0 | 15.6 (≈ 40.8 µM) | 0 | 0 | inactive |  |  |  |  |  |
| O=C1C(Cl)=C(SCc2ccc(Cl)cc2)C(=O)c2ccccc21 | inactive | 0 | 7 | 7 | 15.6 (≈ 44.7 µM) | 0 | 500 (≈ 1430 µM) | 0 | 0 | 0 | 14 | 15.6 (≈ 44.7 µM) | 10 | 0 | inactive |  |  |  |  |  |
| Cc1cc(C)c(CSC2=C(SCc3c(C)cc(C)cc3C)C(=O)c3ccccc3C2=O)c(C)c1 | inactive | 0 | 0 | 0 |  | 0 |  | 0 | 0 | 0 | 0 | 125 (≈ 257 µM) | 0 | 0 | inactive |  | inactive |  | inactive |  |
| O=C1C(SCCCCO)=C(SCCCCO)C(=O)c2ccccc21 |  | 0 | 26 | 6 | 31.2 (≈ 85.1 µM) | 31 | 15.6 (≈ 42.6 µM) | 0 | 0 | 22 | 8 | 7.8 (≈ 21.3 µM) | 0 | 18 | inactive | 15.6 (≈ 42.6 µM) |  |  |  |  |
| O=C1C(Cl)=C(SCCCCCCCCCO)C(=O)c2ccccc21 | inactive | 0 | 0 | 0 |  | 0 |  | 0 | 0 | 0 | 0 | 31.2 (≈ 85 µM) | 0 | 0 | inactive |  | inactive |  | inactive |  |
